Experimental data as given in ChEMBL document CHEMBL3808351, “Synthesis, biological evaluation, and physicochemical property assessment of 4-substituted 2-phenylaminoquinazolines as Mer tyrosine kinase inhibitors” (Bioorg Med Chem, 2016).
Converted amounts (≈) assume the structure as drawn.

Key:
[1] = target: T1, Tyrosine-protein kinase Mer (Homo sapiens, UniProt Q12866); experiment: Inhibition of MERTK (unknown origin) using EFPIYDFLPAKKK-CONH2 as substrate and ATP after 180 mins by microfluidic capillary electrophoresis method
T1 sequence (Q12866 whole entry): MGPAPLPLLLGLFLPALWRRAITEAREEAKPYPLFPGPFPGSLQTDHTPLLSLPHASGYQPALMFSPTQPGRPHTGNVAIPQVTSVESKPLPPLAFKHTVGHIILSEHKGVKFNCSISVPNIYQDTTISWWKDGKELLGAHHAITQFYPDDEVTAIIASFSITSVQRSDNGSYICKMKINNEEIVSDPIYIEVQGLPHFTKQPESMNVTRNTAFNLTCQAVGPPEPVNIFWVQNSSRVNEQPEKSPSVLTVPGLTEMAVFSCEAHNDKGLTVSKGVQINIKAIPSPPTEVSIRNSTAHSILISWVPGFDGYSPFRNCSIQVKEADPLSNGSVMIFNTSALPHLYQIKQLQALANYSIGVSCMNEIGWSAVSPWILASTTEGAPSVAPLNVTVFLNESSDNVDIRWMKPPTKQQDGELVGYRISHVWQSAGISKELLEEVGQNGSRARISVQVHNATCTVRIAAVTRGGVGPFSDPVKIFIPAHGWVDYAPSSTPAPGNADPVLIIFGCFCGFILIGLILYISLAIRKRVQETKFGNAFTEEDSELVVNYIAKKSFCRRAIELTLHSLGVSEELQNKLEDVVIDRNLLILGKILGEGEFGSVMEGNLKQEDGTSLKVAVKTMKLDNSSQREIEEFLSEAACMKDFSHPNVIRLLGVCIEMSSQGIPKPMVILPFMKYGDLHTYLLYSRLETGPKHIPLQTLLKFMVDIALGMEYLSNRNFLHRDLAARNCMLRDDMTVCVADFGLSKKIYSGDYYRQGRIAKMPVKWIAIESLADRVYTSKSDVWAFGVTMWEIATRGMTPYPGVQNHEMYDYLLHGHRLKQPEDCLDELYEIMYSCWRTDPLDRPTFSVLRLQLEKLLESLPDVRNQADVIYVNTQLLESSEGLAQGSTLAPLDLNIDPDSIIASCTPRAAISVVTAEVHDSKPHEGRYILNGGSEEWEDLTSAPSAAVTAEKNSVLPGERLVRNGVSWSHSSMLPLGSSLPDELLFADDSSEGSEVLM

[2] = n-octanol-water partition co-efficient, log P of the compound after 24 hrs by HPLC analysis; format: physicochemical
[3] = Solubility of the compound in phosphate buffer at pH 7.4 by HPLC-UV method; format: physicochemical
Summary of the method: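 Compound stock was 10 mg/mL in DMSO. It was diluted into pH 7.4 phosphate buffer to a final 1% DMSO and stirred 4 h at room temperature, then spun at 10,000 rpm for 5 min. The saturated supernatant was read by HPLC-UV at 254 nm on a C18 column with a MeOH/water gradient. Concentration was taken from an acetonitrile standard curve spanning 0.20–50 µg/mL. Samples were run in triplicate.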

[4] = Antiproliferative activity against human DU145 cells after 48 hrs by SRB method; format: functional; details: DU-145, 48 h
A549 = experiment: Antiproliferative activity against human A549 cells after 48 hrs by SRB method; format: functional; details: A549, 48 h
KB = experiment: Antiproliferative activity against human KB cells after 48 hrs by SRB method; format: functional
[5] = Antiproliferative activity against human KBVIN cells after 48 hrs by SRB method; format: functional

Row | SMILES | IC50 [1] [µM] | logP [2] | solubility [3] [µg/mL] | other results
1 | Fc1ccc(Nc2nc(N3CCOCC3)c3ccccc3n2)cc1 | > 30 | – | – | –
2 | COc1ccc(N(C)c2nc(N3CCOCC3)c3ccccc3n2)cc1 | > 30 | – | – | –
3 | Fc1ccc(Nc2nc(NC3CCCC3)c3ccccc3n2)cc1 | – | > 5 | 1.54 (≈ 4.78 µM) | –
4 | COc1ccc(Nc2nc(NCCCO)c3ccccc3n2)cc1 | – | 2.54 | 95.6 (≈ 295 µM) | –
5 | CCCNc1nc(N(C)c2ccc(OC)cc2)nc2ccccc12 | – | > 5 | 3.43 (≈ 10.6 µM) | –
6 | Oc1ccc(Nc2nc(NC3CCCC3)c3ccccc3n2)cc1 | – | 3.95 | 3.1 (≈ 9.68 µM) | –
7 | COc1ccc(N(C)c2nc(NC3CCCC3)c3ccccc3n2)cc1 | – | > 5 | 1.11 (≈ 3.19 µM) | –
8 | Nc1ccc(Nc2nc(NCCCO)c3ccccc3n2)cc1 | > 30 | – | – | GI50 [4]: 20.8 µM; GI50 (A549): 17.1 µM
9 | N#Cc1ccc(Nc2nc(NC3CCCC3)c3ccccc3n2)cc1 | > 30 | – | – | GI50 [4]: > 31.3 µM; GI50 (A549): > 31.3 µM
10 | OCCCNc1nc(Nc2ccc(F)cc2)nc2ccccc12 | > 30 | – | – | GI50 [4]: 20.6 µM; GI50 (A549): 19.3 µM
11 | CC(=O)O[C@H]1C(=O)[C@@]2(C)[C@H]([C@H](OC(=O)c3ccccc3)[C@]3(O)C[C@H](OC(=O)[C@H](O)[C@@H](NC(=O)c4ccccc4)c4ccccc4)C(C)=C1C3(C)C)[C@]1(OC(C)=O)CO[C@@H]1C[C@@H]2O [PACLITAXEL] | – | – | – | GI50 (KB): 0.0026 µM; GI50 (A549): 0.0049 µM; GI50 [5]: 0.948 µM

Further lines, with some results ahead:

Row | IC50 [1] [µM] | logP [2] | solubility [3] [µg/mL] | SMILES | other results
12 | > 30 | – | – | COc1ccc(N(C)c2nc(NCC3CCOCC3)c3ccccc3n2)cc1 | –
13 | – | 3.21 | 6.61 (≈ 23.6 µM) | CNc1nc(Nc2ccc(OC)cc2)nc2ccccc12 | –
14 | – | 2.84 | 7.52 (≈ 23.5 µM) | N#Cc1ccc(Nc2nc(NCCCO)c3ccccc3n2)cc1 | –
15 | – | > 5 | 10.4 (≈ 31.1 µM) | COc1ccc(Nc2nc(NC3CCCC3)c3ccccc3n2)cc1 | –
16 | – | > 5 | 4.36 (≈ 14.1 µM) | CCCNc1nc(Nc2ccc(OC)cc2)nc2ccccc12 | –
17 | > 30 | – | – | Nc1ccc(Nc2nc(N3CCOCC3)c3ccccc3n2)cc1 | –
